# Reference: article PMC7509213 (iScience, 2020)
# pIC50: −log10 of the molar value. Where two headings read alike, the source gives them in different places.
# Assays:
# [1] = target: TFIIH (Homo sapiens, UniProt P19447); test: DNA-dependent ATPase activity assay of purified TFIIH; type: biochemical; settings: 200 nM
# Summary of the method: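 Purified TFIIH, DNA-dependent ATPase assay. It was started with TFIIH, run for 2 h, and stopped with EDTA. Mixture was spotted on PEI-cellulose TLC and developed in 0.5 M LiCl/1 M HCOOH. Released 32Pi was quantified by phosphorimaging relative to DMSO, mean ± SE, n = 3.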
# [2] = system: PC3 cells; test: PC3 proliferation under hypoxia or normoxia; type: cell-based, human; settings: for pIC50: Homo sapiens, PC-3, 48 h
# Summary of the method: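 PC3 cells seeded at 5,000/well and held at 1% O2 in a humidified chamber at 37°C for 48 h (normoxia 20% O2) before 48 h exposure to test compound. A 1 μCi [3H]-thymidine pulse per well was given for 6 h, then cells were harvested onto glass-fibre filters for scintillation counting. Proliferation is relative to DMSO, mean ± SEM, n = 3, and IC50 values were derived from these curves.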
# [3] = lethal case dosed with 18 mg/m^2 F60008; ref Kitzen et al., 2009; cited from earlier work
# [4] = system: RPB1 subunit of RNAPII; test: RPB1 degradation in PC3 cells under hypoxia; type: cell-based, human; settings: PC3, 10 μM, 1% O2
# [5] = target: T1, XPB (Homo sapiens, UniProt P19447); test: XPB degradation in cells; type: cell-based; settings: 10 μM, western blot
# T1 sequence (P19447 1-782): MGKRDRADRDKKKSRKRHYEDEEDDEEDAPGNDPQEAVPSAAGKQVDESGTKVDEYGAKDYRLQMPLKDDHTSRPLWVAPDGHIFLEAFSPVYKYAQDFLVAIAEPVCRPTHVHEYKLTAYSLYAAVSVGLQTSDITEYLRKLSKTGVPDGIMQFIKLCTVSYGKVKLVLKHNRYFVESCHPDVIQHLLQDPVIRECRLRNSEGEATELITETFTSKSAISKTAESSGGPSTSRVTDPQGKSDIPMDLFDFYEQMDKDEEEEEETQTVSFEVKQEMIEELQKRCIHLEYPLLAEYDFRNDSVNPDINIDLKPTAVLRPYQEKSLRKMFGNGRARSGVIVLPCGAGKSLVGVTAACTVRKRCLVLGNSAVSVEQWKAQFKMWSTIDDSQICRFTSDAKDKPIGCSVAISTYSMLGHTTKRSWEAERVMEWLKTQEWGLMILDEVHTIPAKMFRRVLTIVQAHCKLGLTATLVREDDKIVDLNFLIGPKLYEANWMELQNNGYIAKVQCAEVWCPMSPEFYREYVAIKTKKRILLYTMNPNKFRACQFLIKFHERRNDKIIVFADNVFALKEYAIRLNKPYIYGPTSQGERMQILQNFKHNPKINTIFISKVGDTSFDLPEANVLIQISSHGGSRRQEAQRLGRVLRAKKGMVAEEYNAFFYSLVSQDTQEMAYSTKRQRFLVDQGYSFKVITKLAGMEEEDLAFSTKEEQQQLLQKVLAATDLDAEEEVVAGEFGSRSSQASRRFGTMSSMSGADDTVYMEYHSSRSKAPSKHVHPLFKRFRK
# [6] = system: RPB1 subunit of RNAPII; test: RPB1 degradation in HeLa cells; type: cell-based, human
# [7] = system: RPB1 subunit of RNAPII; test: RPB1 degradation in C342T XPB knock-in cells; type: cell-based, human; settings: 1μM
molecule,measurement,setting,value
"CC(C)[C@]12O[C@H]1[C@@H]1O[C@]13[C@]1(O[C@H]1C[C@H]1C4=C(CC[C@@]13C)C(=O)OC4)[C@@H]2O [triptolide, (1S,2S,4S,5S,7R,8R,9S,11S,13S)-8-hydroxy-1-methyl-7-propan-2-yl-3,6,10,16 tetraoxaheptacyclo[11.7.0.0^2,4.0^2,9.0^5,7.0^9,11.0^14,18] icos-14(18)-en-17-one]",ATPase activity of TFIIH,[1],nearly completely inhibited
same,pIC50,"[2]; read-out: IC50, PC3 proliferation under hypoxia",8.82
same,pIC50,"[2]; read-out: IC50, PC3 proliferation under normoxia",8.35
same,fold enhancement of anti-proliferative effect (IC50) during hypoxia,"[2]; PC3, hypoxia vs normoxia",three-fold
same,effect size during hypoxia,[2]; hypoxic PC3 cells,0.71
same,Maximum serum levels,[3],58.5 ng/mL
"O=C(Oc1cccc(F)c1OC(=O)c1cccc(O)c1)c1cccc(O)c1 [WZB117, 2-Fluoro-6-(m-hydroxybenzoyloxy) phenyl m-hydroxybenzoate]",effect on RNAPII degradation triggered by 3 μM G-2 and hypoxia,[4],antagonizes
CC(=O)S[C@@H]1CC2=CC(=O)CC[C@]2(C)[C@H]2CC[C@@]3(C)[C@@H](CC[C@@]34CCC(=O)O4)[C@H]12 [spironolactone],degradation of XPB,[5],caused degradation of the majority of XPB
same,effect on RPB1 degradation induced by G-2,[6]; 10 μM SP combined with 1 μM G-2,rescued RPB1 from degradation
same,stability of RPB1,"[6]; HeLa, 10 μM",no effect
α-amanitin,degradation of Rpb1 in C342T XPB isogenic cell line,[7],induced the degradation of Rpb1
COc1cccc2c1C(=O)c1c(O)c3c(c(O)c1C2=O)C[C@@](O)(C(=O)CO)C[C@@H]3O[C@H]1C[C@H](N)[C@H](O)[C@H](C)O1 [doxorubicin],potency under hypoxia versus normoxia,"[2]; PC3, 1% O2 vs 20% O2",decreased
